One molecule from ChEMBL document CHEMBL2396581, “20(S)-Protopanaxadiol (PPD) analogues chemosensitize multidrug-resistant cancer cells to clinical anticancer drugs” (Bioorg Med Chem, 2013) can be followed below.

Type in all cases: cell-based
Data set [1] has as its target T1, ATP-dependent translocase ABCB1 (Homo sapiens, UniProt P08183). The experiment in a line: Inhibition of p-gp in human KB/VCR cells assessed as intracellular accumulation of rhodamine123 at 3 uM after 2 hrs by microplate fluorometric analysis. An outline of the steps: (§1)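 KBvcr cells plated at 1 × 10^5 per well were pretreated with graded compound concentrations, then given Rhodamine123 10 μM for 2 h at 37 °C. Cells were washed with ice-cold PBS and lysed in 1% SDS. Fluorescence (ex 494/em 517 nm) was read on a microplate fluorometer and compared with untreated cells. Three independent experiments.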

Data set [2] addresses T1, ATP-dependent translocase ABCB1. Briefly: Inhibition of p-gp in human KB/VCR cells assessed as intracellular accumulation of rhodamine123 at 2 uM after 2 hrs by microplate fluorometric analysis. An outline of the steps:
as §1

For data set [3] the target is unchanged. The experiment in a line: Inhibition of p-gp in human KB/VCR cells assessed as intracellular accumulation of rhodamine123 at 1 uM after 2 hrs by microplate fluorometric analysis. An outline of the steps:
as §1

The target is the same in data set [4]. The experiment in a line: Inhibition of p-gp in human KB/VCR cells assessed as intracellular accumulation of rhodamine123 at 0.5 uM after 2 hrs by microplate fluorometric analysis. Put shortly: as §1
Data set [5] has the same target. Briefly: Inhibition of p-gp in human KB/VCR cells assessed as intracellular accumulation of adriamycin at 5 uM after 3 hrs by fluorescence assay relative to control. Put shortly: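 KBvcr cells plated at 1 × 10^5 per well were given ADM (final 10 μM) with 5 μM compound for 3 h. After ice-cold PBS wash and lysis in 1% SDS, intrinsic ADM fluorescence (ex 485/em 590 nm) was read. Results are expressed as a ratio to the ADM-only control, mean ± SD, n = 3.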

For data set [6] the target is unchanged. Briefly: Inhibition of p-gp in human KB/VCR cells assessed as intracellular accumulation of rhodamine123 after 2 hrs by microplate fluorometric analysis. Put shortly: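 KBvcr cells plated at 1 × 10^5 per well and incubated 2 h at 37 °C in CO2 incubator with 10 μM Rhodamine123, with or without test compounds. Cells washed with ice-cold PBS, then lysed in 1% SDS/PBS. Fluorescence read at ex 494/em 517 nm. Accumulation ratio taken relative to untreated cells. Mean SD of three independent experiments.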

Data set [7] shares this target. Briefly: Inhibition of p-gp in human KB/VCR cells assessed as potentiation of adriamycin-induced cytotoxicity at 5 uM after 72 hrs by MTT assay relative to verapamil. Background: Formazan colour is commonly taken as a measure of viable cells.
Data set [8] has the same target. The experiment in a line: Inhibition of p-gp in human KB/VCR cells assessed as potentiation of vincristine-induced cytotoxicity at 5 uM after 72 hrs by MTT assay relative to verapamil.
For data set [9] the target is unchanged. The experiment in a line: Inhibition of p-gp in human KB/VCR cells assessed as potentiation of 1 uM docetaxel-induced cytotoxicity at 5 uM after 72 hrs by MTT assay relative to verapamil.
Data set [10] has the same target. Briefly: Inhibition of p-gp in human KB/VCR cells assessed as potentiation of 1 uM docetaxel-induced cytotoxicity at 5 uM after 72 hrs by MTT assay. An outline of the steps:
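KBvcr cells seeded at 5 × 10^3 per well were cotreated with 5 μM compound and 1 μM docetaxel for 72 h. Survival (%) was read by MTT and compared with wells without docetaxel.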

Data set [11] has the same target. Briefly: Inhibition of p-gp in human KB/VCR cells assessed as potentiation of 100 nM docetaxel-induced cytotoxicity after 72 hrs by MTT assay. Put shortly: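 KBvcr cells cultured 72 h with fixed 100 nM docetaxel and graded modulator concentrations. Viability read by MTT, formazan at 490 nm. EC50 calculated from dose–response. Mean SD of three independent experiments.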

T1 sequence (P08183 whole entry): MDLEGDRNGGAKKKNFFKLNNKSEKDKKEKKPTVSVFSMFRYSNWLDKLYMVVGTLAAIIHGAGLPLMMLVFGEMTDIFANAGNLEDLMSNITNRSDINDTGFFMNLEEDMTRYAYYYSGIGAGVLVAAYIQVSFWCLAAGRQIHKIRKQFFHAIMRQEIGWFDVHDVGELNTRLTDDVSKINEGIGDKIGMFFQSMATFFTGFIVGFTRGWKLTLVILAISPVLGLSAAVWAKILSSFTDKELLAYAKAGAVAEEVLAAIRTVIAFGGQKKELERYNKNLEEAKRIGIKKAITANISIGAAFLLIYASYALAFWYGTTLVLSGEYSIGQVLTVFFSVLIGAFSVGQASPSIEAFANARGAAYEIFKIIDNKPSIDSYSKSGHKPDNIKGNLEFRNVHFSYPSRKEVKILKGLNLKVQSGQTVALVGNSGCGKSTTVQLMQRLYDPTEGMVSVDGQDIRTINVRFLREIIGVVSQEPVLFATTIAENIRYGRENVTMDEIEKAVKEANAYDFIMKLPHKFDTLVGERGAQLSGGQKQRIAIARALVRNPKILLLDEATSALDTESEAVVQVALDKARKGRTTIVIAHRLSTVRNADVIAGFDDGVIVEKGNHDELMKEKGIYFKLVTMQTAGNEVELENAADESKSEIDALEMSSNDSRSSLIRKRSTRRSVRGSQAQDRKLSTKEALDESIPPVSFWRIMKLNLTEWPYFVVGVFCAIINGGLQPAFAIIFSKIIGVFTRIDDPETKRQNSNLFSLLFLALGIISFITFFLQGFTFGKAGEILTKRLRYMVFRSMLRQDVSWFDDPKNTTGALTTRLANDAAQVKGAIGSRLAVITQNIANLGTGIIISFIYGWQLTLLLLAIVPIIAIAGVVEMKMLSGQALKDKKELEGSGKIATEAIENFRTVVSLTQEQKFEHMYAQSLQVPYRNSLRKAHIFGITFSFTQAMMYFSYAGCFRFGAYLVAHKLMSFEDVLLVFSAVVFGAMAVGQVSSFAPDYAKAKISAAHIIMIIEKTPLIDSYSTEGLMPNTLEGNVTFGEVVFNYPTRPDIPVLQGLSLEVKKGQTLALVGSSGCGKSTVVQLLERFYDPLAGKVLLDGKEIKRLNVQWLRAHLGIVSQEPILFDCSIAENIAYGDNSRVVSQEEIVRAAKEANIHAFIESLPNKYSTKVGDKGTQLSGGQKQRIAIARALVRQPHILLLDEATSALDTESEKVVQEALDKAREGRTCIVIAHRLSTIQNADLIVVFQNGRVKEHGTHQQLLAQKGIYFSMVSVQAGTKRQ

As for `CC1(C)[C@@H](O)CC[C@]2(C)[C@H]3C[C@@H](O)[C@@H]4[C@@H]([C@@](C)(O)CCCNCCc5ccccc5)CC[C@@]4(C)[C@]3(C)CC[C@@H]12`, the RFU in data set [1] is 105300; in data set [2] it was 63700; in data set [3], 48700; in data set [4], 43200. The “fold change (FC)” value was determined as 1.3 in [5], 1.4 in data set [7], 1.8 in [8] and 2.6 in data set [9]. The entries for the “inhibition (INH)” value in data set [6], in data set [10] and in data set [11] were “Dose-dependent effect”, “Active” and “Dose-dependent effect”, respectively.
